Results taken from ChEMBL document CHEMBL1150358, “Substituted benzyl-pyrimidines targeting thymidine monophosphate kinase of Mycobacterium tuberculosis: synthesis and in vitro anti-mycobacterial activity” (Bioorg Med Chem, 2008).
Activity calls are given as the source filed them. The calls are words filed in the database; no cut-off is given here.

What was measured:
[1] = Selectivity index, ratio of Ki for human TMPK to Ki for Mycobacterium tuberculosis recombinant TMPK
In short: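 Selectivity index computed as Ki human TMPK divided by Ki M. tuberculosis TMPK, each Ki from recombinant enzyme assays with ATP and dTMP, mean of three assays.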

Thymidylate kinase [2] = molecular target: T1, Thymidylate kinase (Homo sapiens, UniProt P23919); experiment: Inhibition of human TMPK
T1 sequence (P23919 whole entry): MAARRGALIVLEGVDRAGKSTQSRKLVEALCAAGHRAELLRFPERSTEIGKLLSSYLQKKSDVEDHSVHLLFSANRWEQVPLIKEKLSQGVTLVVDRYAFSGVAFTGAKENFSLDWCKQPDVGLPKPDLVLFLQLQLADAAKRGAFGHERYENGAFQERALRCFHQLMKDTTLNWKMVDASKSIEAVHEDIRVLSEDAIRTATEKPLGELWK

Vero [3] = experiment: Cytotoxicity against african green monkey Vero cells by MTT assay at 400 ug/ml after 72 hrs; assay type: cell-based; settings: chlorocebus sabaeus
In short: (§1)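 Vero cells in DMEM with 10% fetal calf serum plus penicillin/streptomycin; seeded 6 × 10^3 cells/mL, exposed to compounds (range 5–400 µg/mL) 72 h at 37 °C, 5% CO2; MTT 7.5 mg/mL added 4 h, formazan dissolved in 10% SDS/0.01 M HCl, OD 550/570 nm; duplicate, untreated cells as control.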

Thymidylate kinase [4] = molecular target: T2, Thymidylate kinase (Mycobacterium tuberculosis, UniProt P9WKE1); experiment: Inhibition of Mycobacterium tuberculosis recombinant TMPK
T2 sequence (P9WKE1 whole entry): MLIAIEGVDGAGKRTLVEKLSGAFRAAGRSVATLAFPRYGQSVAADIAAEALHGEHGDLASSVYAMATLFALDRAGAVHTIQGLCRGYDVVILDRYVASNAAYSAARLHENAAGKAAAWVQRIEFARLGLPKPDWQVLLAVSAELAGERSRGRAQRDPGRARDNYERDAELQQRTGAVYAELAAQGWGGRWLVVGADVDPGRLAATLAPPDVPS

Vero [5] = experiment: Cytotoxicity against african green monkey Vero cells by MTT assay at 100 ug/ml after 72 hrs; assay type: cell-based; settings: chlorocebus sabaeus; in short: as §1
[6] = molecular target: T3, Thymidylate kinase (Homo sapiens) (UniProt P23919); experiment: Inhibition of human TMPK upto 2 mM
T3 sequence (whole entry): T1 sequence (P23919 whole entry)

[7] = molecular target: T4, Thymidylate kinase (Mycobacterium tuberculosis) (UniProt P9WKE1); experiment: Inhibition of Mycobacterium tuberculosis recombinant TMPK upto 2 mM
T4 sequence (whole entry): T2 sequence (P9WKE1 whole entry)

[8] = molecular target: T4, Thymidylate kinase (Mycobacterium tuberculosis); experiment: Inhibition of Mycobacterium tuberculosis recombinant TMPK upto 0.2 mM

## O=C(O)CCCc1ccc(Cn2cc(Cl)c(=O)[nH]c2=O)cc1
[1]
  Ratio Ki: 120
Thymidylate kinase [2]
  Ki: 790 µM
Vero [3]
  Activity: Non-toxic

## NC(=O)CCCc1ccc(Cn2cc(Cl)c(=O)[nH]c2=O)cc1
Thymidylate kinase [4]
  Ki: 39 µM
Vero [5]
  Activity: 10%
[6]
  Activity: inactive

## O=C(O)CCCc1ccc(Cn2cc(Br)c(=O)[nH]c2=O)cc1
Thymidylate kinase [4]
  Ki: 10 µM
[1]
  Ratio Ki: 29
Vero [5]
  Activity: 14%
Thymidylate kinase [2]
  Ki: 293 µM

## Cc1cn(Cc2ccc(/C=C/C(=O)O)cc2)c(=O)[nH]c1=O
[7]
  Activity: inactive
Vero [3]
  Activity: Non-toxic

## Cc1cn(Cc2ccc(CCCCCC(N)=O)cc2)c(=O)[nH]c1=O
Thymidylate kinase [4]
  Ki: 26.5 µM
Vero [3]
  Activity: Non-toxic

## Cc1cn(Cc2ccc(CCCCCC(=O)O)cc2)c(=O)[nH]c1=O
Thymidylate kinase [4]
  Ki: 47 µM
Vero [3]
  Activity: Non-toxic

## O=C(O)CCCCc1ccc(Cn2cc(Br)c(=O)[nH]c2=O)cc1
Thymidylate kinase [4]
  Ki: 38 µM
Vero [3]
  Activity: Non-toxic

## O=C(O)CCCc1ccc(Cn2ccc(=O)[nH]c2=O)cc1
Thymidylate kinase [4]
  Ki: 202 µM
Vero [3]
  Activity: Non-toxic

## O=C(O)CCCCCc1ccc(Cn2cc(Cl)c(=O)[nH]c2=O)cc1
Thymidylate kinase [4]
  Ki: 23 µM
Vero [3]
  Activity: Non-toxic

## COC(=O)CCCc1ccc(Cn2cc(Cl)c(=O)[nH]c2=O)cc1
Thymidylate kinase [4]
  Ki: 59 µM
Vero [3]
  Activity: Non-toxic

## NC(=O)CCCc1ccc(Cn2ccc(=O)[nH]c2=O)cc1
[7]
  Activity: inactive
Vero [3]
  Activity: Non-toxic

## NC(=O)CCCCc1ccc(Cn2cc(Br)c(=O)[nH]c2=O)cc1
Thymidylate kinase [4]
  Ki: 35 µM
Vero [3]
  Activity: Non-toxic

## Cc1cn(Cc2ccc(CCCCC(N)=O)cc2)c(=O)[nH]c1=O
Thymidylate kinase [4]
  Ki: 55 µM
Vero [3]
  Activity: Non-toxic

## O=C(O)CCCCCc1ccc(Cn2cc(Br)c(=O)[nH]c2=O)cc1
Thymidylate kinase [4]
  Ki: 34 µM
[1]
  Ratio Ki: 3
Thymidylate kinase [2]
  Ki: 92 µM
Vero [3]
  Activity: Non-toxic

## Cc1cn([C@H]2C[C@H](O)[C@@H](CO)O2)c(=O)[nH]c1=O [DOXRIBTIMINE]
Vero [3]
  Activity: Non-toxic

## O=c1[nH]c(=O)n([C@H]2C[C@H](O)[C@@H](CO)O2)cc1Br [BROXURIDINE]
Thymidylate kinase [4]
  Ki: 5 µM
[1]
  Ratio Ki: 43
Thymidylate kinase [2]
  Ki: 214 µM
Vero [3]
  Activity: Non-toxic

## COC(=O)CCCc1ccc(Cn2cc(Br)c(=O)[nH]c2=O)cc1
Thymidylate kinase [4]
  Ki: 52 µM
Vero [3]
  Activity: Non-toxic

## CCCCc1ccc(Cn2cc(Br)c(=O)[nH]c2=O)cc1
[8]
  Activity: inactive
Vero [3]
  Activity: Non-toxic

## CCCCCCc1ccc(Cn2cc(Br)c(=O)[nH]c2=O)cc1
[8]
  Activity: inactive
Vero [3]
  Activity: Non-toxic

## Cc1cn(Cc2ccc(CCCCO)cc2)c(=O)[nH]c1=O
Thymidylate kinase [4]
  Ki: 51 µM
Vero [3]
  Activity: Non-toxic

## Cc1cn(Cc2ccc(Br)cc2)c(=O)[nH]c1=O
Vero [3]
  Activity: Non-toxic

## Cc1cn([C@@H]2O[C@H](CO)[C@@H](O)[C@H]2O)c(=O)n(Cc2ccccc2)c1=O
Thymidylate kinase [4]
  Ki: 75 µM

## CCCCc1ccc(Cn2cc(Cl)c(=O)[nH]c2=O)cc1
[8]
  Activity: inactive
Vero [3]
  Activity: Non-toxic

## Cc1cn(Cc2ccc(CCCC(=O)O)cc2)c(=O)[nH]c1=O
Thymidylate kinase [4]
  Ki: 13 µM
[1]
  Ratio Ki: 19
Thymidylate kinase [2]
  Ki: 252 µM

## Cc1cn(Cc2ccc(C#CCCCC(=O)O)cc2)c(=O)[nH]c1=O
Thymidylate kinase [4]
  Ki: 96 µM
Vero [3]
  Activity: Non-toxic

## O=c1[nH]c(=O)n([C@H]2C[C@H](O)[C@@H](CO)O2)cc1Cl [CHLORODEOXYURIDINE]
Thymidylate kinase [4]
  Ki: 10 µM

## Cc1cn(Cc2ccc(CCC(=O)O)cc2)c(=O)[nH]c1=O
Thymidylate kinase [4]
  Ki: 55 µM
Vero [3]
  Activity: Non-toxic

## Cc1cn(Cc2ccc(CCC(N)=O)cc2)c(=O)[nH]c1=O
Thymidylate kinase [4]
  Ki: 89 µM
Vero [3]
  Activity: Non-toxic

## Cc1cn(Cc2ccc(C#CCCO)cc2)c(=O)[nH]c1=O
Thymidylate kinase [4]
  Ki: 70 µM
Vero [3]
  Activity: Non-toxic

## NC(=O)CCCCCc1ccc(Cn2cc(Br)c(=O)[nH]c2=O)cc1
Thymidylate kinase [4]
  Ki: 19.5 µM
Vero [3]
  Activity: Non-toxic

## Cc1cn(Cc2ccc(/C=C/C(N)=O)cc2)c(=O)[nH]c1=O
Thymidylate kinase [4]
  Ki: 195 µM
Vero [3]
  Activity: Non-toxic

## NC(=O)CCCc1ccc(Cn2cc(Br)c(=O)[nH]c2=O)cc1
Thymidylate kinase [4]
  Ki: 39 µM
[6]
  Activity: inactive
Vero [3]
  Activity: Non-toxic

## NC(=O)CCCCCc1ccc(Cn2cc(Cl)c(=O)[nH]c2=O)cc1
Thymidylate kinase [4]
  Ki: 26 µM
Vero [3]
  Activity: Non-toxic

## O=C(O)CCCCc1ccc(Cn2cc(Cl)c(=O)[nH]c2=O)cc1
Thymidylate kinase [4]
  Ki: 16 µM
[1]
  Ratio Ki: 7.6
Thymidylate kinase [2]
  Ki: 122 µM
Vero [3]
  Activity: Non-toxic

## Cc1cn(Cc2ccc(CCCCC(=O)O)cc2)c(=O)[nH]c1=O
Thymidylate kinase [4]
  Ki: 58 µM
Vero [3]
  Activity: Non-toxic

## CCCCCCc1ccc(Cn2cc(Cl)c(=O)[nH]c2=O)cc1
[8]
  Activity: inactive
Vero [3]
  Activity: Non-toxic

## Cc1cn(Cc2ccc(/C=C/CC(=O)O)cc2)c(=O)[nH]c1=O
Thymidylate kinase [4]
  Ki: 39 µM
Vero [3]
  Activity: Non-toxic

## Cc1cn(Cc2ccc(CCCC(N)=O)cc2)c(=O)[nH]c1=O
Thymidylate kinase [4]
  Ki: 112 µM
Vero [3]
  Activity: Non-toxic
